Test results: ChEMBL document CHEMBL4602668, “Oxygenated Cyclohexene Derivatives and Other Constituents from the Roots of Monanthotaxis trichocarpa” (J Nat Prod, 2020)
pEC50: −log10 of the molar value. Values after ≈ are worked out from the molar mass of the structure shown. Active and inactive are the calls of the source. The calls are words filed in the database; no cut-off is given here.

Tested on: Escherichia coli
Experiment: Antibacterial activity against Escherichia coli at 5 mM incubated for 18 hrs by AlamarBlue assay
Type: functional, organism-based
Conditions: not given

Row | SMILES | Activity
1 | CC[C@H](CC[C@@H](C)[C@H]1CC[C@H]2[C@@H]3CC=C4C[C@@H](O)CC[C@]4(C)[C@H]3CC[C@]12C)C(C)C | inactive
2 | CO[C@H]1C=C[C@@H](OC(=O)c2ccccc2)[C@@H](OC)[C@]1(O)COC(=O)c1ccccc1 | inactive
3 | COc1ccc(C(=O)C(C)c2ccc(O)cc2)c(O)c1 (centres undefined) | inactive
4 | COc1ccccc1COC(=O)c1ccccc1 | inactive
5 | COc1cc(O)c(Cc2ccccc2O)c(O)c1C(=O)CCc1ccccc1 [UVARETIN] | inactive
6 | COc1cc(O)cc(O)c1C(=O)CCc1ccccc1 | inactive
7 | O=C(OCc1ccccc1)c1ccccc1 | inactive
8 | CC(=O)O[C@@H]1C=C[C@@H](OC(=O)c2ccccc2)[C@H](O)[C@]1(O)COC(=O)c1ccccc1 | inactive
9 | COc1c(Cc2ccccc2O)c(O)c(Cc2ccccc2O)c(O)c1C(=O)CCc1ccccc1 | inactive
10 | CO[C@H]1[C@H](OC(=O)c2ccccc2)C=C[C@H](Cl)[C@]1(O)COC(=O)c1ccccc1 | inactive
11 | CO[C@@H]1[C@H](OC(=O)c2ccccc2)C=C[C@@H](O)[C@@]1(O)COC(=O)c1ccccc1 | inactive
12 | CC[C@H](/C=C/[C@@H](C)[C@H]1CC[C@H]2[C@@H]3CC=C4C[C@@H](O)CC[C@]4(C)[C@H]3CC[C@]12C)C(C)C | inactive

Tested on: Bacillus subtilis
Experiment: Antibacterial activity against Bacillus subtilis incubated for 18 hrs by AlamarBlue assay
Type: functional
Conditions: not given

Row | SMILES | MIC [µM]
13 | COc1cc(O)c(Cc2ccccc2O)c(O)c1C(=O)CCc1ccccc1 [UVARETIN] | 18 (≈ 6.81 µg/mL)

Tested on: MCF7
Experiment: Cytotoxicity against human MCF7 cells after 24 hrs by PrestoBlue cell viability reagent based assay
Type: functional
Conditions: MCF7, 24 h
How it was run: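 MCF-7 cells were kept in exponential growth in DMEM with 10% fetal calf serum, reseeded in 96-well plates, and settled 24 h. Compounds were added from DMSO stock (final solvent 0.3% v/v) in 2-fold dilutions for 24 h. Viability was read as resorufin fluorescence (ex 544/em 590 nm) and expressed as % of solvent-only control. EC50 came from three independent replicate experiments.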

Row | SMILES | pEC50
14 | COc1cc(O)c(Cc2ccccc2O)c(O)c1C(=O)CCc1ccccc1 [UVARETIN] | 4.99
